Results published in ChEMBL document CHEMBL3526081 (Drug Metab Dispos, 2011).

Assays:
[1] = Drug metabolism in Colony-bred Chinese Bama minipig liver microsomes assessed as 5beta-hydroxylcinobufaginn formation per mg of protein at 100 uM at 37 degC after 30 mins by UFLC-ESI-MS analysis; assay type: ADME, Sus scrofa; settings: pig, 0.5 h
Procedure, shortened: (§1)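 Liver microsomes (0.3 mg protein/ml) incubated with 100 µM substrate at 37°C for 30 min, in 100 mM potassium phosphate pH 7.4 with NADPH-generating system (1 mM NADP+, 10 mM glucose 6-phosphate, 1 unit/ml G6PDH, 4 mM MgCl2). Acetonitrile ≤1% final. Stopped with ice-cold acetonitrile and centrifuged. Metabolites identified by UFLC-ESI-MS and quantified by UFLC-DAD at 294 nm against authentic standard curves.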

Liver = test: Ratio of Vmax/Km in Swiss-Hauschka (ICR) mouse liver microsomes assessed as 5beta-hydroxylcinobufaginn formation at 100 uM […] by UFLC-ESI-MS analysis; assay type: ADME; settings: 0.5 h
[2] = Drug metabolism in cynomolgus monkey liver microsomes assessed as 1alpha-hydroxylcinobufagin formation per mg of protein at 100 uM at 37 degC after 30 mins by UFLC-ESI-MS analysis; assay type: ADME, Macaca fascicularis; settings: 0.5 h; procedure, shortened: as §1
Liver microsome [3] = test: Drug metabolism in beagle dog liver microsomes assessed as 1alpha-hydroxylcinobufagin formation at 100 uM at 37 degC after 30 mins by UFLC-ESI-MS analysis in presence of 10 uM furafylline CYP1A2 inhibitor; assay type: ADME, Canis lupus familiaris; settings: 0.5 h
Procedure, shortened: (§2)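 Chemical inhibition: selective P450 inhibitors (furafylline, sulfaphenazole, ketoconazole) added to liver microsome incubations in 100 mM potassium phosphate pH 7.4 with NADPH-generating system at 37°C. Hydroxylated metabolite formation quantified by UFLC at 294 nm against standards. Mean ± S.D. of three experiments in duplicate.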

Liver microsome [4] = test: Ratio of Vmax/Km in beagle dog liver microsomes assessed as 5beta-hydroxylcinobufaginn formation at 100 uM […] by UFLC-ESI-MS analysis; assay type: ADME, Canis lupus familiaris; settings: 0.5 h
[5] = Drug metabolism in cynomolgus monkey liver microsomes assessed as 1alpha-hydroxylcinobufagin formation at 100 uM at 37 degC after 30 mins by UFLC-ESI-MS analysis in presence of 10 uM furafylline CYP1A2 inhibitor; assay type: ADME, Macaca fascicularis; settings: 0.5 h; procedure, shortened: as §2
Liver microsome [6] = test: Drug metabolism in human liver microsomes assessed as 1alpha-hydroxylcinobufagin formation per mg of protein at 100 uM at 37 degC […] by UFLC-ESI-MS analysis; assay type: ADME; settings: 0.5 h
[7] = Drug metabolism in Swiss-Hauschka (ICR) mouse liver microsomes assessed as 1alpha-hydroxylcinobufagin formation at 100 uM at 37 degC after 30 mins by UFLC-ESI-MS analysis in presence of 10 uM furafylline CYP1A2 inhibitor; assay type: ADME; settings: 0.5 h; procedure, shortened: as §2
Liver microsome [8] = test: Drug metabolism in human liver microsomes assessed as 1alpha-hydroxylcinobufagin formation at 100 uM at 37 degC after 30 mins by UFLC-ESI-MS analysis in presence of 10 uM quinidine CYP2D6 inhibitor; assay type: ADME; settings: 0.5 h
Procedure, shortened: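 Pooled human liver microsomes (10 donors, both sexes) in 100 mM potassium phosphate pH 7.4 were incubated with CB and a selective P450 inhibitor. Reaction was started with NADPH-generating system after 3 min preincubation at 37°C and stopped with ice-cold acetonitrile. Hydroxylated products were quantified by UFLC-DAD at 294 nm; three experiments in duplicate.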

[9] = Drug metabolism in Swiss-Hauschka (ICR) mouse liver microsomes assessed as 5beta-hydroxylcinobufagin formation at 100 uM at 37 degC after 30 mins by UFLC-ESI-MS analysis in presence of NADPH-generating system; assay type: ADME; settings: 0.5 h; procedure, shortened: as §1
Liver microsome [10] = test: Drug metabolism in human liver microsomes assessed as 1alpha-hydroxylcinobufagin formation at 100 uM at 37 degC after 30 mins by UFLC-ESI-MS analysis in presence of NADPH-generating system; assay type: ADME; settings: 0.5 h
Procedure, shortened: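 CB (100 µM; acetonitrile ≤1% final) was incubated with pooled HLM (0.3 mg/ml) plus NADPH-generating system (1 mM NADP+, 10 mM glucose 6-phosphate, 1 unit/ml G6PDH, 4 mM MgCl2) in pH 7.4 phosphate buffer at 37°C for 30 min. Products were identified by UFLC-ESI-MS and quantified by UFLC-DAD at 294 nm.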

[11] = Ratio of Vmax/Km in Colony-bred Chinese Bama minipig liver microsomes assessed as 5beta-hydroxylcinobufaginn formation at 100 uM […] by UFLC-ESI-MS analysis; assay type: ADME, Sus scrofa; settings: pig, 0.5 h
[12] = Drug metabolism in cynomolgus monkey liver microsomes assessed as 1alpha-hydroxylcinobufagin formation at 100 uM at 37 degC after 30 mins by UFLC-ESI-MS analysis in presence of NADPH-generating system; assay type: ADME, Macaca fascicularis; settings: 0.5 h; procedure, shortened: as §1
[13] = Drug metabolism in Swiss-Hauschka (ICR) mouse liver microsomes assessed as 1alpha-hydroxylcinobufagin formation at 100 uM at 37 degC after 30 mins by UFLC-ESI-MS analysis in presence of NADPH-generating system; assay type: ADME; settings: 0.5 h; procedure, shortened: as §1
[14] = Drug metabolism in cynomolgus monkey liver microsomes assessed as 1alpha-hydroxylcinobufagin formation at 100 uM at 37 degC after 30 mins by UFLC-ESI-MS analysis in presence of 10 uM sulfaphenazole CYP2C9 inhibitor; assay type: ADME, Macaca fascicularis; settings: 0.5 h; procedure, shortened: as §2
[15] = Drug metabolism in Colony-bred Chinese Bama minipig liver microsomes assessed as 1alpha-hydroxylcinobufagin formation at 100 uM at 37 degC after 30 mins by UFLC-ESI-MS analysis in presence of 1 uM ketoconazole CYP3A4 inhibitor; assay type: ADME, Sus scrofa; settings: pig, 0.5 h; procedure, shortened: as §2
[16] = Drug metabolism in Swiss-Hauschka (ICR) mouse liver microsomes assessed as 1alpha-hydroxylcinobufagin formation at 100 uM at 37 degC after 30 mins by UFLC-ESI-MS analysis in presence of 1 uM ketoconazole CYP3A4 inhibitor; assay type: ADME; settings: 0.5 h; procedure, shortened: as §2
Liver microsome [17] = test: Drug metabolism in human liver microsomes assessed as 1alpha-hydroxylcinobufagin formation at 100 uM at 37 degC after 30 mins […] in presence of 1 uM ketoconazole CYP3A4 inhibitor; assay type: ADME; settings: 0.5 h
Liver microsome [18] = test: Drug metabolism in beagle dog liver microsomes assessed as 1alpha-hydroxylcinobufagin formation at 100 uM at 37 degC after 30 mins by UFLC-ESI-MS analysis; assay type: ADME, Canis lupus familiaris; settings: 0.5 h, read-out: Km(app); procedure, shortened: as §1
Liver microsome [19] = test: Drug metabolism in beagle dog liver microsomes assessed as 1alpha-hydroxylcinobufagin formation per mg of protein at 100 uM at 37 degC after 30 mins by UFLC-ESI-MS analysis; assay type: ADME, Canis lupus familiaris; settings: 0.5 h; procedure, shortened: as §1
Liver microsome [20] = test: Drug metabolism in human liver microsomes assessed as 5beta-hydroxylcinobufagin formation at 100 uM at 37 degC after 30 mins […] in presence of 2.5 uM 8-methoxypsoralen CYP2A6 inhibitor; assay type: ADME; settings: 0.5 h
Liver microsome [21] = test: Drug metabolism in human liver microsomes assessed as 5beta-hydroxylcinobufagin formation at 100 uM at 37 degC after 30 mins by […] in presence of 1 uM ketoconazole CYP3A4 inhibitor; assay type: ADME; settings: 0.5 h
Liver microsome [22] = test: Drug metabolism in human liver microsomes assessed as 5beta-hydroxylcinobufagin formation at 100 uM at 37 degC after 30 mins […] in presence of 10 uM sulfaphenazole CYP2C9 inhibitor; assay type: ADME; settings: 0.5 h
[23] = Drug metabolism in Colony-bred Chinese Bama minipig liver microsomes assessed as 1alpha-hydroxylcinobufagin formation at 100 uM at 37 degC after 30 mins by UFLC-ESI-MS analysis in presence of NADPH-generating system; assay type: ADME, Sus scrofa; settings: pig, 0.5 h; procedure, shortened: as §1

## CC(=O)O[C@H]1[C@H]2O[C@]23[C@@H]2CC[C@@H]4C[C@@H](O)CC[C@]4(C)[C@H]2CC[C@]3(C)[C@H]1c1ccc(=O)oc1 [CINOBUFAGIN]
[1]
  Vmax: 0.65 nmol/min/mg
Liver
  Vmax/Km: 644.6 µL/min/mg
[2]
  Vmax: 2.12 nmol/min/mg
Liver microsome [3]
  Drug metabolism: metabolite_detected
Liver microsome [4]
  Vmax/Km: 129.4 µL/min/mg
[5]
  Drug metabolism: metabolite_detected
Liver microsome [6]
  Vmax: 0.59 nmol/min/mg
[7]
  Drug metabolism: metabolite_detected
Liver microsome [8]
  Drug metabolism: metabolite_detected
[9]
  Drug metabolism: metabolite_detected
Liver microsome [10]
  Drug metabolism: metabolite_detected
[11]
  Vmax/Km: 54.6 µL/min/mg
[12]
  Drug metabolism: metabolite_detected
[13]
  Drug metabolism: metabolite_detected
[14]
  Drug metabolism: metabolite_detected
[15]
  Drug metabolism: metabolite_not_detected
[16]
  Drug metabolism: metabolite_not_detected
Liver microsome [17]
  Drug metabolism: metabolite_not_detected
Liver microsome [18]
  Km: 3.3 µM
Liver microsome [19]
  Vmax: 1.28 nmol/min/mg
Liver microsome [20]
  Drug metabolism: metabolite_detected
Liver microsome [21]
  Drug metabolism: metabolite_not_detected
Liver microsome [22]
  Drug metabolism: metabolite_detected
[23]
  Drug metabolism: metabolite_detected
